Laboratory results reported in ChEMBL document CHEMBL4513216, “Probing the Open Global Health Chemical Diversity Library for Multistage-Active Starting Points for Next-Generation Antimalarials” (ACS Infect Dis, 2020).

Assay: Toxicity liver stage against HepG2, at 10uM
Assay type: cell-based
Parameters: test concentration 10 uM, cell line HepG2-A16-CD81EGFP
Details: human, HepG2-A16-CD81EGFP cells; read-out: INHIBITION
Method in brief: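 Uninfected HepG2-A16-CD81EGFP cells, 3 × 10^3 per well, 1536-well, plated on prespotted compound at 10 μM final, parasite-free screening media added to match infected plates; puromycin 10 μM positive, DMSO 0.5% negative; run in parallel with 48 h PbLuc assay at 37 °C, 5% CO2; viability by CellTiter-Glo luminescence, normalized to controls.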

Row | SMILES | cytotoxicity at 10 µM
1 | CC(C)NC(=O)N[C@H]1C[C@@H](c2nc(-c3ccc(F)cc3)no2)N(C)C1 | -7.97%
2 | COc1ccccc1CN1CC[C@H](c2nnc(-c3cncn3C)o2)C1 | 8.33%
3 | CCOC(=O)CNC(=O)NCc1cccn1Cc1ccc(F)cc1 | 11.6%
4 | COc1ccc(F)cc1S(=O)(=O)NCC(O)c1sccc1C (stereo not given) | -0.269%
5 | COc1ccc(C(=O)NCCN2CCC(c3cccs3)CC2)cc1OC | -0.493%
6 | CSCCC(C)(O)CNS(=O)(=O)Cc1cccc(C)c1 (stereo not given) | 1.09%
7 | O=c1[nH]c2cc(S(=O)(=O)N3CCC(c4ccsc4)CC3)ccc2o1 | -9.69%
8 | Cc1cnc(N2CCCn3c(nnc3Cn3cccn3)C2)nc1 | 6.19%
9 | CS(=O)(=O)N1CCC2(CC1)CN(CCn1cccn1)C(=O)CO2 | -2.79%
10 | CC(=O)N1C[C@H]2C3(CCN(S(C)(=O)=O)CC3)CC[C@@]2(C(=O)N(C)C)C1 | -1.16%
11 | CN1[C@@H](C(=O)NCC2CC2)C[C@@H]2CN(c3ncccn3)C[C@@H]21 | 9.85%
12 | O=C(c1ccsc1)N1CCc2c(CNc3nccs3)n[nH]c2C1 | 10.9%
13 | Cn1cccc1C(=O)N[C@@H]1CN(S(C)(=O)=O)[C@@H]2COC[C@@H]21 | 14.1%
14 | Cc1ncsc1CN1CC[C@H]2OCC[C@@]2(C(=O)N2CCCO2)C1 | -0.0653%
15 | CCC1=N[C@@]2(CC[C@@H]3CN(S(=O)(=O)CC)C[C@@H]32)C(=O)N1CC | 5.22%
16 | COCC1CN(Cc2cccnc2OC)Cc2cnn(C)c21 (stereo not given) | 2.69%
17 | COCCc1noc(-c2ccc(=O)[nH]c2)n1 | -3.61%
18 | CC1CCN(c2nccn3c(=O)[nH]nc23)CC1 | 6.09%
19 | COc1ccc(Cl)cc1-c1nc(N)nc(N)n1 | 1.57%
20 | Cn1c(C(F)(F)F)nn(CCNC(=O)CSCc2ccccc2)c1=O | -24%
21 | CCn1nccc1CNC(=O)C1CCCO1 (stereo not given) | -2.21%
22 | CCn1cc(Br)c(C(=O)NCc2ccccc2)n1 | 7.61%

Row | SMILES | cytotoxicity at 10 µM
23 | CC1CCC2(CC1)NC(=O)c1cc(Br)ccc1-n1nnnc12 (stereo not given) | 10.1%
24 | CC(C)Cc1noc(C2CCN(C(=O)c3cccs3)CC2)n1 | 9.81%
25 | CCn1nc(C)c2c1cnn2CCNS(C)(=O)=O | 7.55%
26 | CCCc1nc(NCCOC)c2c(n1)c(C)nn2CC | 3.36%
27 | O=C(NCCCn1cccn1)C1(c2ccccc2)CCOCC1 | 5.78%
28 | O=C(COCc1nc(-c2ccncc2)no1)N1CCCC1 | -10.7%
29 | Cc1cc(-c2ccnn2C)nc(C2CCCN(S(C)(=O)=O)C2)n1 (stereo not given) | 3.33%
30 | CC1(c2ncc(CN(CC(=O)O)Cc3ccccc3)cn2)CCCCO1 (stereo not given) | -3.73%
31 | CN1C[C@@H](C(=O)NC2CC2)[C@@]2(COc3ccc(F)cc3C2=O)C1 | -26.5%
32 | Cn1ccc(C(=O)N2CCc3[nH]nc(Nc4ccccc4)c3C2)n1 | 5.21%
33 | Cc1n[nH]c(C)c1CC(=O)N1CC[C@@](C)(O)[C@H](Oc2ccccc2)C1 | 2.85%
34 | Cn1ccc(C(=O)NCC2(O)CCN(c3cnccn3)C2)n1 (stereo not given) | 3.45%
35 | Cc1c(C(=O)NC2CCCOC2)nnn1-c1ccccc1 (stereo not given) | -24.5%
36 | Cc1cc(C2CCN(S(=O)(=O)c3cn(C)cn3)CC2)ccn1 | -32.6%
37 | Cc1nc(C2CCCN2C(=O)CC2CCCC2)ncc1C(N)=O (stereo not given) | -21.7%
38 | O=C(NC1CCCc2nc(N3CCOCC3)ncc21)C1CCCCC1 (stereo not given) | -19.9%
39 | Cc1ccc(-c2cc(N)c(=O)n(CC(=O)NCC3CC3)n2)s1 | 10.3%
40 | NCc1cnn(-c2ccccc2C(=O)NCc2ccncc2)c1 | -1.78%
41 | CN(C)C(=O)c1nc(-c2ccc(S(C)(=O)=O)cc2)c2cnccn12 | 7.27%
42 | CN(C)C(=O)N1CCN(c2ccc(Cl)nn2)C(=O)C1 | 9.1%
43 | CCc1ccc(C(NCC(N)=O)C(C)(C)C)o1 (stereo not given) | -7.21%
44 | CCC(c1ccc(F)cc1)N1CCn2c(CO)nnc2C1 (stereo not given) | -9.15%

Row | SMILES | cytotoxicity at 10 µM
45 | Cc1nnc(NCCc2coc(-c3ccccc3)n2)c(C#N)c1C | -14.3%
46 | CC(C)c1nc(S(=O)(=O)Nc2ccnn2C2CCCC2)c[nH]1 | -3.36%
47 | Cn1c(CO)cnc1SC1CCCN(c2ccccc2F)C1=O (stereo not given) | -4%
48 | OC(CNCc1nnc2ccccn12)c1ccc2c(c1)OCCCO2 (stereo not given) | 2.93%
49 | COc1cccc(CC(C)NC(=O)NCCc2cccnc2)c1 (stereo not given) | -11%
50 | Cc1cc(C2CCCN(Cc3nnc(Cc4ccccc4)o3)C2)n[nH]1 (stereo not given) | -5.78%
51 | NC(=O)C1CCN(C(=O)NC2CCc3cc(F)ccc32)CC1 (stereo not given) | 2.52%
52 | CN(C)C1Cc2ccccc2N(S(=O)(=O)c2ccccc2C#N)C1 (stereo not given) | 0.71%
53 | NC(=O)C1CCN(C(=O)NCc2ccc3c(c2)OCCO3)CC1 | -8.14%
54 | Cc1nn(C)c(N2CCCN(C)CC2)c1CNC(=O)CCC(C)C | -1.08%
55 | Cc1nn(CC(C)C)c(C)c1CC(=O)N1CCCC(NS(C)(=O)=O)C1 (stereo not given) | 6.29%
56 | COc1ccc2oc(C(C)NC(=O)NCc3noc(C)n3)c(C)c2c1 (stereo not given) | 5.08%
57 | Cc1csc(C2CCCCN2C(=O)COCc2nc(C)no2)n1 (stereo not given) | 1.09%
58 | CNS(=O)(=O)CC(=O)N(Cc1c(F)cccc1Cl)C1CC1 | 4.71%
59 | CSc1ccsc1C(=O)NS(=O)(=O)c1cccc(C#N)c1 | 7.49%
60 | OCCN1CCN(CC(O)c2ccc(C(F)(F)F)cc2)CC1 (stereo not given) | -10%
61 | CCS(=O)(=O)CCNC(=O)NC(C)c1ccc(C)s1 (stereo not given) | -8.64%
62 | CC(C)n1nc2c(cc1=O)CN(CC(=O)N(C)c1nccs1)CC2 | -9.94%
63 | Cn1nnnc1SCC1Cc2ccccc2O1 (stereo not given) | 14.9%
64 | CC(C)(C)OC(=O)NC1(c2noc(-c3ccoc3)n2)CCC1 | 3.12%
65 | CCc1nc(C2CCCN2CCc2cccs2)no1 (stereo not given) | -108%
66 | Cc1cc(C)n(CC2CCCN2C(=O)Cc2csc(C)n2)n1 (stereo not given) | 9.3%

Row | SMILES | cytotoxicity at 10 µM
67 | O=c1[nH]c(N2CC(O)C2)nc2c1cnn2-c1ccccc1 | 1.92%
68 | CC(C)NC(=O)C1CN(C(=O)Nc2cccc(F)c2)CC12CCOCC2 (stereo not given) | -85.8%
69 | C[C@@H]1CN(C(=O)NC2CC2)C[C@]12CCN(c1ccsc1)C2=O | 0.77%
70 | CCN1CC2(CCC1=O)CCN(Cc1nncn1C)CC2 | 4.46%
71 | Cc1nc(CN2CCN(c3cc(CCN)ncn3)CC2)cs1 | -145%
72 | CCNc1ncc(C(=O)N[C@H](C(N)=O)c2ccccc2)cn1 | 10.6%
73 | CCOCc1nc2c(c(N(C)Cc3ccsc3)n1)CCNCC2 | 11.1%
74 | COCCN(Cc1sccc1C)Cc1nccn1CCOC | 2.33%
75 | O=C(NCCOCCO)[C@@]12CNC[C@@H]1CN(C1CCCC1)C2 | -16.4%
76 | Cc1cn(CC(=O)Nc2cc(C(C)(C)C)nn2C)cn1 | 0.79%
77 | Cc1ccccc1C(C(=O)NCCSC(C)C)N(C)C (stereo not given) | 9.38%
78 | CN1CCC(N(Cc2ccncc2)C(=O)COCC2CCCCO2)CC1 (stereo not given) | -150%
79 | COc1ccc(OC)c2c(C)cc(N(C)Cc3cc(C)on3)nc12 | 1.42%
80 | CC(=O)c1ccc(CN2C[C@@H](CN3CCC(O)CC3)[C@@H](CO)C2)cc1 | 9.99%
81 | O=C(c1ncccc1O)N1CCN(Cc2ccco2)C(CCO)C1 (stereo not given) | 3.89%
82 | O=C(N[C@@H]1CCNC[C@H]1O)c1ccccc1OC(F)(F)C(F)F | -3.28%
83 | COc1cccc(CNc2nc(O)cc(C3CC(=O)N(C)C3)n2)c1 (stereo not given) | -2.24%
84 | CCn1cc(C(=O)N2CCCC(c3[nH]ncc3S(C)(=O)=O)C2)cn1 (stereo not given) | 8.42%
85 | O=C(NCc1ccco1)N1CCN(Cc2ccc3c(c2)CCO3)CC1 | -2.83%
86 | CN(C)C(=O)CS(=O)(=O)Cc1cc(Cl)c2c(c1)OCCO2 | 1.38%
87 | NC(=O)C1CCN(C(=O)NCc2csc(Br)c2)CC1 | -18%
88 | Cc1cnn(CC2CN(CC(=O)Nc3cc(C)on3)CCO2)c1 (stereo not given) | -7.3%

Row | SMILES | cytotoxicity at 10 µM
89 | O=C(c1cccc2cccnc12)N1CCCC(n2ccnc2)C1 (stereo not given) | -5.75%
90 | CCCc1nc(CN2CCCC2Cn2cncn2)no1 (stereo not given) | -2%
91 | COCCCNC(=O)N1CCC(CNC(=O)c2cnn(C)c2)CC1 | -1.3%
92 | Cc1ccc(N2CCCC(NCc3ccc(C)s3)C2)nn1 (stereo not given) | -2.51%
93 | COc1cc(C)nc(N2CCN(C(=O)CCn3cc(C)cn3)CC2)n1 | -3.56%
94 | COc1c(C)cnc(CN2CCOC(Cn3nc(C)nc3C)C2)c1C (stereo not given) | -13.1%
95 | Cc1cn2c(n1)CCC(NC(=O)c1cc(Br)cn1C)C2 (stereo not given) | 3.18%
96 | CS(=O)(=O)NC1CCCN(C(=O)NCc2cc[nH]n2)C1 (stereo not given) | 4.14%
97 | Cn1nc2c(cc1=O)CN(Cc1nnc(-c3ccc(F)cc3)o1)CC2 | -9.47%
98 | CCc1onc(C)c1C(=O)N1CCN(c2ncc3c(n2)CCOC3)CC1 | 0.0912%
99 | Cn1nc(CNC(=O)CC#N)c2c1CN(CC1CC1)CC2 | 7.4%
100 | Cc1ccc(CN2CCn3cc(CNC(=O)c4cnn(C)c4)nc3C2)s1 | 1.13%
101 | COCCN1CCn2cc(CNC(=O)c3cnn(C)c3)nc2C1 | -3.09%
102 | COCCN1C[C@@H]2[C@@H](OC)CCN(Cc3cccs3)[C@@H]2C1 | 3.86%
103 | CN(Cc1cccnc1)CC1CC12CCN(c1nncs1)CC2 (stereo not given) | 9.28%
104 | CCS(=O)(=O)NC[C@]12COC[C@H]1CN(Cc1cccnc1OC)C2 | 1.97%
105 | OCCN1CCOC2(CCCN(c3ncc(F)cn3)C2)C1 (stereo not given) | 5.98%
106 | CN(C)CCN1CCO[C@H]2CN(Cc3ccccn3)C[C@H]21 | -1.91%
107 | c1cnc2c(c1)cc([C@H]1CCCO1)n2CCN1CCCC1 | 0.975%
108 | Cn1ccnc1CN1CCO[C@H]2C(CNC(=O)c3ccco3)CC[C@@H]21 (stereo not given in full) | 3.62%
109 | CCCC12CN3CC(CCC)(CN(C1)C3c1[nH]c(=O)[nH]c(=O)c1C)C2=O (stereo not given) | 4.17%
110 | O=C(c1c[nH]c(=O)cn1)N1C[C@H]2CC[C@@H](C1)N(Cc1ccccc1)C2 | -126%
